PGC1a acetyl inh: PGC1a acetylation modulation, inhibitor mode. actives 0.17% (n = 350,000). U2OS PGC1a acetylation, AlphaScreen anti-acetyl-lysine; with virally co-expressed GCN5 acetyltransferase. inhibition, % at 15.6 µM;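 active means every replicate shows inhibition of at least 40%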;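 further: 0% = neutral control wells and 100% = positive control wells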
PAX8 inh HTS: inhibitors of PAX8 transcriptional activity in RMG-I cells. RMG-I TPO-luciferase reporter, SteadyGlo, 24 h. inhibition, % at 12.6 µM. actives 1.2% (n = 360,000);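 active means mean replicate inhibition at least 60% with every replicate also reaching 60%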;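 further: luciferase light reporting Pax8 driven TPO promoter activity; plate controls were median of neutral control wells for no effect and mitoxantrone controls for full effect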
FN deposit inh: fibronectin deposition inhibition; actives 0.086% (n = 350,000); AH1F fibroblasts, Alexa488-fibronectin deposition fluorescence, overnight; inhibition, % at 12.6 µM;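 active means mean inhibition across replicates of 30% or more, regardless of how many single replicates reach that level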;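 further: positive control wells lacked labelled fibronectin entirely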
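test system = AH1F fibroblasts assembling fluorescent fibronectin matrix | quantity = 10000 AH1F cells per well | buffer or medium = DMEM plus 2% serum, read in PBS | doses = single dose, pinned | incubation = 1 h cell attachment, overnight exposure to compound and label | detection = fluorescence at 485 nm excitation, 525 nm emission | read-out basis = inhibition from reduced deposited-fibronectin fluorescence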
Env fusion inh: HIV envelope-mediated fusion inhibition; AID 651610; HeLa-JRFL Env/CEM21 cell fusion, luciferase; actives 1.1% (n = 360,000); inhibition, % at 12.3 µM;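 active means mean replicate inhibition score of at least 50 and every replicate individually at or above 50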;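 further: 0% = plate neutral controls and 100% = maraviroc near 300 nM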
EWS-Fli inh: blocks EWS/Fli oncoprotein-driven transcription | A673 NR0B1-luciferase reporter, viability-normalised | AID 651661 | actives 0.67% (n = 350,000) | inhibition, % at 12.6 µM;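 active means mean inhibition of at least 50% after viability correction, with every replicate also passing that limit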;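 further: firefly luciferase signal divided by Alamar Blue viability fluorescence both relative to DMSO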
FGF22 binding: shifts melting point of recombinant human FGF22; recombinant FGF22 thermal shift, SYPRO orange fluorescence; percent of sucrose octasulfate shift, DMSO zero; AID 651658; actives 1.5% (n = 340,000); Q9HCT0; activity (Tm shift, normalised), % at 9.99 µM;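 active means mean Tm shift, scaled 0 neutral to 100 positive control, at about 1.3% or above, every replicate too, limit read from the data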
Target sequence (Q9HCT0 whole entry, looked up): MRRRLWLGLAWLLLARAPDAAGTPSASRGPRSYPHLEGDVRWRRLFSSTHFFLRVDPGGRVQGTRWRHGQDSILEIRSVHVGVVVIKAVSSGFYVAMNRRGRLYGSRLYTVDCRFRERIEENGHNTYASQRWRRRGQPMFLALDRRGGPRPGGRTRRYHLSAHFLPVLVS
Numbers without * were called inactive; i = inactive; ? = inconclusive; nt = not tested or not shown; [ ] = dose if it differs, or a comment. In the library only some 3.1% were active in any assay of this set; here they are far more common.

SMILES	PGC1a acetyl inh	PAX8 inh HTS	FN deposit inh	Env fusion inh	EWS-Fli inh	FGF22 binding
O=C(Cc1ccc(NC(=O)C2CCN(C(=O)C3CCCCC3)CC2)cc1)Nc1ccc(C(=O)N2CCOCC2)cc1	-1.8	67.6*	11.0	13.0	9.1	41.2
COc1ccc(-c2cn(CC[C@@H]3CC[C@@H](NC(=O)Cc4ccccn4)[C@@H](CO)O3)nn2)cc1	-6.9	62.1*	nt	6.3[16.7 µM]	-7.9	-0.2
CCC(C)Oc1cccc(OCCCCN2C(=O)NC(C)(C)C2=O)c1 (stereo unspecified)	-0.4	nt	-4.0	0.9	nt	nt
N#Cc1c(OCC(=O)c2ccccc2)nc2c(c1-c1ccco1)CCc1ccccc1-2	-11.1	nt	nt	-61.1	nt	nt
COc1ccc(CNC(=O)C(c2ccco2)N(Cc2ccccc2)C(=O)Cc2cccs2)cc1 (stereo unspecified)	-3.2	22.2	-7.1	35.6	nt	nt
Cc1cccc(S(=O)(=O)N2CC[C@@H]3[C@H](CO)N(C)c4ccc(C#Cc5ccc(F)cc5)cc4[C@@H]32)c1	-15.4	91.0*	nt	nt	19.3	0.0
COC(=O)C1=C(C)N(Cc2ccccc2)C(=NCc2ccccc2)N[C@H]1c1cccc(F)c1	nt	-4.4	23.3	nt	30.6	45.1*
CCN(Cc1ccccc1)S(=O)(=O)c1ccc2c(c1)NC(=O)CC(=O)N2	nt	1.7	1.2	3.2	8.6	43.5*
C[C@H]1CN([C@@H](C)CO)C(=O)c2cc(C3=CCCCC3)cnc2O[C@@H]1CN(C)C(=O)CN1CCOCC1	5.9	nt	nt	3.7[16.7 µM]	-3.0	-0.1
COc1ccc(C(=O)C2CCCN(C(=O)c3c4c(nn3C)CCCC4)C2)cc1F (stereo unspecified)	nt	-18.9	1.9	8.2	-5.0	nt
Cc1cc(C(=O)Nc2cccc3c2O[C@H](CN(C)S(=O)(=O)c2cccs2)[C@H](C)CN([C@H](C)CO)C3=O)n(C)n1	0.0	nt	-6.9	nt	3.8	0.6
Cc1cc(-n2c(SCC(=O)Nc3ccc(F)c(F)c3)nc3n[nH]c(C)c3c2=N)ccc1Cl	-2.0	76.6*	-5.4	34.6	14.3	0.2
Cc1ccc(-c2ccc([C@H]3[C@H](CO)N4C(=O)CN(C(=O)Nc5ccc(F)cc5)C[C@@H]34)cc2)cc1	-3.4	nt	nt	nt	11.4	nt
O=C(O)c1ccc(N/N=C/c2ccncc2)cc1	nt	-32.9	1.0	-4.8	-32.4	-0.2
CCCCCc1ccc(OCCC[n+]2ccccc2)c(CCCCC)c1	nt	95.9*	-5.3	51.8	38.4	nt
C/C(=N\NC(=O)c1cccnc1)c1cccc([N+](=O)[O-])c1	nt	-14.1	2.1	12.8	4.0	43.3*
CC(OC(=O)c1oc2ccccc2c1COc1ccccc1)C(=O)NC(N)=O (stereo unspecified)	-18.1	2.4	-5.0	14.8	19.2	43.2*
Cc1nn(C)c(Cl)c1CN1CCC(CO)(CCOc2ccccc2)CC1	11.7	5.5	-0.2	6.4	4.1	43.9*
COc1cc(OC)cc(C(=O)NC(=S)Nc2cc3oc4ccccc4c3cc2OC)c1	-13.2	-13.9	nt	6.9	13.9	0.0
COc1cccc(CN2CC(C(=O)N(C)Cc3ccc(C)cc3)CCC2=O)c1 (stereo unspecified)	nt	-13.3	-2.4	58.2*	nt	-0.4
C=CC[C@H](CC(=O)N(CCO)Cc1ccccc1)C(=O)N[C@@H](COC(=O)[C@@H](CC=C)Cc1ccc(F)cc1)Cc1c[nH]c2ccccc12	nt	69.1*	-13.8	-180.3	0.4	-0.1
Cc1csc(NC(=O)c2c(-c3c(Cl)cccc3Cl)noc2C)n1	10.3	nt	nt	nt	nt	nt
COc1ccc(C2CC(c3ccccc3)=NN2S(=O)(=O)c2ccccc2)cc1 (stereo unspecified)	-20.6	-7.8	-3.2	12.2	-13.8	0.0
Cc1cc(C(=O)CN2C(=O)NC3(CCC(C)CC3)C2=O)c(C)n1C (stereo unspecified)	4.5	-1.4	13.1	-8.5	5.3	43.3*
O=C(NCc1ccccc1)C(c1ccccc1)N(C(=O)c1csnn1)c1ccccc1 (stereo unspecified)	nt	12.5	-1.9	7.0	4.2	42.9*
SMILES	PGC1a acetyl inh	PAX8 inh HTS	FN deposit inh	Env fusion inh	EWS-Fli inh	FGF22 binding
C[C@@H]1CCCCO[C@H](CN(C)Cc2ccncc2)[C@H](C)CN([C@@H](C)CO)C(=O)c2cc(NC(=O)C3CCCCC3)ccc2O1	12.0	66.5*	5.5	-68.3[16.7 µM]	?	0.1
COc1ccc([C@H]2C/C=C\C[C@H](c3ccc(F)cc3)NC(=O)CCC(=O)N2)c(OC)c1	nt	nt	-14.2	nt	nt	nt
C[C@@H]1CCCCO[C@@H](CN(C)C(=O)NC2CCCCC2)[C@@H](C)CN([C@H](C)CO)C(=O)c2cc(NC(=O)Nc3ccc(C(F)(F)F)cc3)ccc2O1	-5.2	17.2	nt	-16.2[16.7 µM]	-1.5	0.2
COc1cc(OC)cc(C(=O)N[C@H](C(=O)NCCc2c[nH]c3ccccc23)C(C)C)c1	-16.9	19.9	9.2	77.8*	12.9	0.4
CCOC(=O)N1CCN(c2ncnc3c2[nH]c2ccc(F)cc23)CC1	nt	33.5	-1.9	63.9*	nt	nt
C[C@H]1CCCCO[C@@H](CN(C)CC2CCCCC2)[C@@H](C)CN([C@@H](C)CO)C(=O)c2cc(NC(=O)Nc3ccc4c(c3)OCO4)ccc2O1	-25.9	-3.6	nt	-3.0[16.7 µM]	2.0	1.7*
CC(=O)OCc1c(C(F)(F)F)nn(C)c1Oc1cccc(C(F)(F)F)c1	11.0	-3.1	6.2	-26.2	nt	nt
COc1cc(C(=O)Nc2ccc3c(c2)Cc2ccccc2-3)cc(OC)c1OC	12.2	13.3	-11.6	-292.1	17.0	43.4*
CC(=O)Nc1cccc(NC(=S)Nc2ccc(F)cc2F)c1	5.9	-23.8	1.3	6.1	-21.3	43.3*
Cc1ccc(S(=O)(=O)Nc2ccc3c(c2)C(=O)N([C@@H](C)CO)C[C@@H](C)[C@H](CN(C)C)O3)cc1	5.3	3.6	3.4	nt	1.3	0.0
O=C(C[C@@H]1C[C@H]2c3cc(NC(=O)C4CCOCC4)ccc3O[C@H]2[C@H](CO)O1)NCc1ccc(Oc2ccccc2)cc1	-8.2	89.9*	nt	-92.5[16.7 µM]	16.7	-0.7
COc1cc(/C=C2\SC(N)=NC2=O)cc(Cl)c1O	-3.7	-3.8	0.6	3.7	-1.9	-0.1
CC=Cc1ccc2n(c1=O)C[C@@H]1[C@@H](CO)[C@H](C(=O)N3CCc4ccccc4C3)[C@H]2N1Cc1ccncc1 (mixture of isomers)	-1.2	13.2	nt	nt	0.3	1.5*
C[C@@H]1CN([C@H](C)CO)S(=O)(=O)c2ccc(C#CC3CCCCC3)cc2O[C@@H]1CN(C)C(=O)Cc1ccncc1	-10.0	nt	nt	-25.1[16.7 µM]	-0.4	0.1
CN1CCN(C(=O)C[C@H]2C=C[C@H](NC(=O)Cc3ccccn3)[C@H](CO)O2)CC1	-2.8	-8.2	17.9	3.7[16.7 µM]	-3.6	0.0
